Data on 23 compounds can be found in ChEMBL document CHEMBL3046199, “Synthesis and antiviral activities of pyrazole derivatives containing an oxime moiety” (J Agric Food Chem, 2008).

As usually defined, the EC50 is the concentration needed to bring the measured effect to its halfway point.

In test [1] the test system is Tobacco mosaic virus. Nature of the test: In vivo antiviral activity against Tobacco mosaic virus (TMV) infected left side of tobacco leaves assessed as inactivation effect at 500 ug/ml co-incubated with virus for 30 min before inoculation onto leaves measured at 3-4 days after viral challenge. The class given is functional.
Test [2] concerns Tobacco mosaic virus. Nature of the test: In vivo antiviral activity against Tobacco mosaic virus (TMV) infected left side of tobacco leaves assessed as protective effect at 500 ug/ml treated 12 hr before viral inoculation measured at 3-4 days after viral challenge. The class given is functional. The procedure, abridged:
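TMV purified from inoculated N. tabacum upper leaves (ground in phosphate buffer, filtered, centrifuged at 10000g, twice PEG-treated, all at 4 °C), concentration from A260. Compound solution smeared on left half of same-age N. tabacum leaves, solvent on right half as control. Leaves inoculated 12 h later by brush with 6 × 10^-3 mg/mL TMV over silicon carbide. Local lesions counted 3-4 days post-inoculation, three repetitions. Inhibition % = (control lesions − treated lesions)/control lesions × 100.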

The subject of test [3] is Tobacco mosaic virus. Kind of test: In vivo antiviral activity against Tobacco mosaic virus (TMV) infected left side of tobacco leaves assessed as curative effect at 500 ug/ml treated after viral inoculation measured at 3-4 days after viral challenge. The class given is functional.
The test system of test [4] is Tobacco mosaic virus. Kind of test: In vivo antiviral activity against Tobacco mosaic virus (TMV) infected left side of tobacco leaves assessed as inactivation effect co-incubated with virus for 30 min before inoculation onto leaves measured at 3-4 days after viral challenge. Format: functional, organism-based.
Test [5] relates to Tobacco mosaic virus. Kind of test: In vivo antiviral activity against Tobacco mosaic virus (TMV) infected left side of tobacco leaves assessed as inactivation effect at 62.5 ug/ml co-incubated with virus for 30 min before inoculation onto leaves measured at 3-4 days after viral challenge. The class given is functional.
Test [6] deals with Tobacco mosaic virus. Nature of the test: In vivo antiviral activity against Tobacco mosaic virus (TMV) infected left side of tobacco leaves assessed as inactivation effect at […] ug/ml co-incubated with virus for 30 min before inoculation onto leaves measured at 3-4 days after viral challenge. The class given is functional.
For test [7], the system named is Tobacco mosaic virus. Nature of the test: In vivo antiviral activity against Tobacco mosaic virus (TMV) infected left side of tobacco leaves assessed as inactivation effect at 125 ug/ml co-incubated with virus for 30 min before inoculation onto leaves measured at 3-4 days after viral challenge. Format: functional.
In test [8] the test system is Tobacco mosaic virus. Nature of the test: In vivo antiviral activity against Tobacco mosaic virus (TMV) infected left side of tobacco leaves assessed as inactivation effect at 250 ug/ml co-incubated with virus for 30 min before inoculation onto leaves measured at 3-4 days after viral challenge. The class given is functional.

Molecules are shown by their SMILES.

Turning to `Cc1ccc(S(=O)(=O)c2c(/C=N/OCc3ccc(Cl)nc3)c(C)nn2-c2ccccc2)cc1`, the results for the Activity in the test on Tobacco mosaic virus [1], with Tobacco mosaic virus [2] and in the test with Tobacco mosaic virus [3] were 45%, 28% and 9%, respectively.
Turning to `CNCC(=O)N[C@@H](CO)C(=O)N[C@H]1[C@H](O)[C@@H](O)[C@H](n2ccc(N)nc2=O)O[C@@H]1C(N)=O` [NINGNANMYCIN], in the test with Tobacco mosaic virus [4], the EC50 was 52.7 µg/mL. Also, the Activity is 59.9% in the test with Tobacco mosaic virus [5]; 44% in the test on Tobacco mosaic virus [6]; 72% with Tobacco mosaic virus [7]; 81.1% in the test with Tobacco mosaic virus [8]; 98% in the test with Tobacco mosaic virus [1]; 57% with Tobacco mosaic virus [2]. Besides, the Activity in the test on Tobacco mosaic virus [3] is reported as 54.8%.
Take `Cc1ccc(Sc2c(/C=N/OCc3ccc(Cl)nc3)c(C)nn2-c2ccc(C)cc2)cc1`: the Activity was 61% in the test with Tobacco mosaic virus [1], 15.7% with Tobacco mosaic virus [2] and 32.1% in the test on Tobacco mosaic virus [3].
Consider `COc1ccc(S(=O)(=O)c2c(/C=N/OCc3ccc(Cl)nc3)c(C)nn2-c2ccccc2)cc1`, for which the Activity with Tobacco mosaic virus [1] was determined as 30.1%; in the test on Tobacco mosaic virus [2] it was 29.8%; in the test on Tobacco mosaic virus [3], 15.6%.
With `COc1ccc(Sc2c(/C=N/OCc3ccc(Cl)nc3)c(C)nn2-c2ccccc2)cc1`, the half-maximal effective concentration (EC50) with Tobacco mosaic virus [4] is 115 µg/mL. Further, the Activity was 41% in the test with Tobacco mosaic virus [5]; 32% with Tobacco mosaic virus [6]; 48.9% in the test with Tobacco mosaic virus [7]; 65% in the test on Tobacco mosaic virus [8]; 71.2% in the test with Tobacco mosaic virus [1]; 16.4% in the test on Tobacco mosaic virus [2]. In the test on Tobacco mosaic virus [3], the Activity was determined as 26.6%.
`COc1ccc(Sc2c(/C=N/OCc3ccc(Cl)nc3)c(C)nn2-c2ccc(Cl)cc2)cc1`: the Activity in the test with Tobacco mosaic virus [1] was 34.5%; in the test on Tobacco mosaic virus [2] it was 22%; with Tobacco mosaic virus [3], 12.9%.
Take `Cc1nn(-c2cccc(Cl)c2)c(S(=O)(=O)c2ccc(F)cc2)c1/C=N/OCc1ccc(Cl)nc1`: the Activity in the test on Tobacco mosaic virus [1] turned out to be 30%; with Tobacco mosaic virus [2], 12.9%; with Tobacco mosaic virus [3] it was 11%.
In the case of `COc1ccc(S(=O)(=O)c2c(/C=N/OCc3ccc(Cl)nc3)c(C)nn2-c2ccc(Cl)cc2)cc1`, the Activity in the test with Tobacco mosaic virus [1] came to 30.9%; with Tobacco mosaic virus [2] it was 16.4%; in the test with Tobacco mosaic virus [3] it was 3.6%.
For the compound `Cc1ccc(-n2nc(C)c(CO/N=C/c3c(C)nn(-c4ccc(C)cc4)c3Sc3ccc(F)cc3)c2Cl)cc1`, the Activity was 50.9% in the test with Tobacco mosaic virus [1], 41% in the test on Tobacco mosaic virus [2] and 22% with Tobacco mosaic virus [3].
Consider `Cc1ccc(Sc2c(/C=N/OCc3c(C)nn(-c4ccc(C)cc4)c3Cl)c(C)nn2-c2ccc(C)cc2)cc1`, for which the Activity came out at 51.2% in the test on Tobacco mosaic virus [1], 44.8% in the test with Tobacco mosaic virus [2] and 38.9% in the test with Tobacco mosaic virus [3].
On to `Cc1nn(-c2ccccc2)c(Sc2ccc(F)cc2)c1/C=N/OCc1c(C)nn(-c2ccc(Cl)cc2)c1Cl`, for which the results for the Activity in the test with Tobacco mosaic virus [1], in the test with Tobacco mosaic virus [2] and in the test with Tobacco mosaic virus [3] were 55.9%, 32% and 35.6%, respectively.
The matching figures for `Cc1ccc(S(=O)(=O)c2c(/C=N/OCc3ccc(Cl)nc3)c(C)nn2-c2ccc(Cl)cc2)cc1`: 33.3%, 31.3% and 9.2%.
With `Cc1ccc(Sc2c(/C=N/OCc3ccc(Cl)nc3)c(C)nn2-c2ccccc2)cc1`, the EC50 in the test on Tobacco mosaic virus [4] was found to be 58.7 µg/mL. In addition, the Activity in the test on Tobacco mosaic virus [5] is listed as 55.1%; in the test on Tobacco mosaic virus [6], 40.1%; with Tobacco mosaic virus [7] it was 69.2%; in the test with Tobacco mosaic virus [8] it was 76%; in the test with Tobacco mosaic virus [1] it was 90.4%; in the test on Tobacco mosaic virus [2] it was 31.3%. Besides, the Activity in the test with Tobacco mosaic virus [3] stood at 47%.
For `Cc1ccc(-n2nc(C)c(/C=N/OCc3c(C)nn(-c4ccc(Cl)cc4)c3Cl)c2Sc2ccc(F)cc2)cc1`, the Activity in the test with Tobacco mosaic virus [1] is listed as 43%; in the test with Tobacco mosaic virus [2], 19%; in the test with Tobacco mosaic virus [3] it was 31.9%.
For `Cc1ccc(-n2nc(C)c(/C=N/OCc3ccc(Cl)nc3)c2S(=O)(=O)c2ccc(F)cc2)cc1` the same measures were 11%, 28.2% and 22%.
Regarding `Cc1nn(-c2ccccc2)c(Sc2ccc(F)cc2)c1/C=N/OCc1ccc(Cl)nc1`, the Activity turned out to be 65.9% in the test on Tobacco mosaic virus [1], 18.9% in the test on Tobacco mosaic virus [2] and 24% with Tobacco mosaic virus [3].
Regarding `Cc1nn(-c2ccccc2)c(S(=O)(=O)c2ccc(F)cc2)c1/C=N/OCc1ccc(Cl)nc1`, the Activity in the test with Tobacco mosaic virus [1] is 20.6%; in the test with Tobacco mosaic virus [2] it was 40.2%; in the test on Tobacco mosaic virus [3], 21.7%.
On to `Cc1nn(-c2cccc(Cl)c2)c(Sc2ccc(F)cc2)c1/C=N/OCc1ccc(Cl)nc1`, for which the Activity with Tobacco mosaic virus [1] is reported as 61.7%; with Tobacco mosaic virus [2], 28.6%; with Tobacco mosaic virus [3], 34.3%.
For `Cc1ccc(-n2nc(C)c(/C=N/OCc3ccc(Cl)nc3)c2Sc2ccc(F)cc2)cc1` the same measures were 56.6%, 31% and 22%.
As to `Cc1ccc(Sc2c(/C=N/OCc3ccc(Cl)nc3)c(C)nn2-c2ccc(Cl)cc2)cc1`, the Activity in the test with Tobacco mosaic virus [1] is given as 61.2%; in the test on Tobacco mosaic virus [2] it was 37.7%; with Tobacco mosaic virus [3] it was 26%.
With `Cc1nn(-c2ccc(Cl)cc2)c(S(=O)(=O)c2ccc(F)cc2)c1/C=N/OCc1ccc(Cl)nc1`, the Activity worked out at 44.1% in the test with Tobacco mosaic virus [1], 42.2% in the test with Tobacco mosaic virus [2] and 7.7% with Tobacco mosaic virus [3].
On to `Cc1nn(-c2ccc(Cl)cc2)c(Sc2ccc(F)cc2)c1/C=N/OCc1ccc(Cl)nc1`, for which the EC50 in the test with Tobacco mosaic virus [4] was 65.3 µg/mL. For the same compound, the Activity with Tobacco mosaic virus [5] is 51.2%; in the test with Tobacco mosaic virus [6], 40.6%; in the test with Tobacco mosaic virus [7] it was 53%; in the test on Tobacco mosaic virus [8], 65.7%; in the test with Tobacco mosaic virus [1], 80.6%; with Tobacco mosaic virus [2] it was 43.5%. The Activity with Tobacco mosaic virus [3] turned out to be 37.3%.
For the compound `Cc1ccc(Sc2c(/C=N/OCc3c(C)nn(-c4ccc(C)cc4)c3Cl)c(C)nn2-c2ccc(Cl)cc2)cc1`, the values for the Activity in the test with Tobacco mosaic virus [1], with Tobacco mosaic virus [2] and with Tobacco mosaic virus [3] were 36.7%, 21% and 18.9%, respectively.
